Drawing on ChEMBL document CHEMBL1144441, “Identification of a novel cardenolide (2''-oxovoruscharin) from Calotropis procera and the hemisynthesis of novel derivatives displaying potent in vitro antitumor activities and high in vivo tolerance: structure-activity relationship analyses” (J Med Chem, 2005), this text covers IC50 and MTD for eight compounds.

Usually IC50 stands for the concentration needed to halve the response being measured. Low values mean inhibition by little substance, high ones a need for much substance. As usually defined, the MTD is the largest dose that counted as tolerated. A higher MTD goes with better tolerability.

Test [1] addresses Sodium/potassium-transporting ATPase subunit alpha-1 (Sus scrofa, UniProt P05024). Put plainly: In vitro inhibitory activity against porcine Na+/K+-ATPase. The method, boiled down:
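Porcine cerebral cortex Na+/K+-ATPase (3 × 10-3 units), preincubated 30 min at 37 °C in 30 mM Tris-HCl pH 7.4, 5 mM MgCl2 with inhibitor (1 to 50 000 nM). ADP formation coupled via pyruvate kinase/lactate dehydrogenase, excess phosphoenolpyruvate, to NADH oxidation.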

Test [2] can be described thus: Concentration required for 50% growth inhibition of human Hs 683 cancer cell lines after 3 days of culture. The format is functional, cell-based. As to conditions: 72 h. The method, boiled down: (§1)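 MTT overall-growth assay on the five lines. Cells were plated for 24 h at 10 000–40 000 cells/mL, depending on cell type. Nine concentrations from 10^-9 to 10^-5 M in semilog steps were applied for 72 h. Formazan was read at 570 nm against a 630 nm reference, in sextuplicate. IC50 = concentration reducing overall growth by 50% versus untreated control.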

Another test deals with U373 MG. Put plainly: Concentration required for 50% growth inhibition of human U373 cancer cell lines after 3 days of culture. The format is functional, cell-based, U-373MG ATCC. As to conditions: 72 h. The procedure, abridged: as §1
A further test has as its system HCT-15. Put plainly: Concentration required for 50% growth inhibition of human HCT-15 cancer cell lines after 3 days of culture. The format is functional, cell-based. As to conditions: HCT-15, 72 h. The procedure, abridged: as §1
Test [3] concerns Mus musculus. Kind of test: Maximum tolerated dose after intraperitoneal administration in mouse (period of 28 days). The class given is functional. The method, boiled down: (§2)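 Healthy, non-tumour-bearing B6D2F1 mice given one acute intraperitoneal dose, three mice per dose group, doses 5, 10, 20, 40, 80, 120 and 160 mg/kg. Survival and body weight followed for 28 days after injection. MTD is the highest single dose causing no deaths over the period.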

A further test deals with A549. Put plainly: Concentration required for 50% growth inhibition of human A549 cancer cell lines after 3 days of culture. The format is functional, cell-based. As to conditions: A549, 72 h. The method, boiled down:
as §1

The test system of another test is LoVo. Kind of test: Concentration required for 50% growth inhibition of human LoVo cancer cell lines after 3 days of culture. As to conditions: 72 h. The class given is functional, cell-based. The procedure, abridged: as §1
Test [4] relates to Mus musculus. Kind of test: Maximum tolerated dose after intraperitoneal administration in mouse (period of 28 days); not determined. The format is functional. The method, boiled down:
as §2

Each structure is given as a SMILES string.

Consider `C[C@@H]1C[C@@]2(N=C(N)CS2)C2(O[Si](C)(C)C)O[C@@H]3C[C@@]4(C=O)[C@@H](CC[C@@H]5[C@@H]4CC[C@]4(C)[C@@H](C6=CC(=O)OC6)CC[C@]54CO[Si](C)(C)C)C[C@H]3O[C@@H]2O1` (stereo not given in full), for which the IC50 in test [1] is 50 µM; in test [2], 8.6 µM; with U373 MG, more than 10 µM; in the test with HCT-15 it was more than 10 µM; in the test on A549 it was 7.54 µM; with LoVo it was more than 10 µM. For the same compound, the MTD in the test on Mus musculus [3] was more than 160 mg/kg.

For `C[C@@H]1C[C@@]2(N=C(N)CS2)C2(O)O[C@@H]3C[C@@]4(COC(=O)c5ccccc5)[C@@H](CC[C@@H]5[C@@H]4CC[C@]4(C)[C@@H](C6=CC(=O)OC6)CC[C@]54CO)C[C@H]3O[C@@H]2O1` (stereo not given in full), the half-inhibitory concentration (IC50) in test [1] is more than 50 µM; in test [2] it was more than 10 µM; in the test on U373 MG, more than 10 µM; in the test on HCT-15, more than 10 µM; in the test with A549, more than 10 µM; in the test with LoVo it was more than 10 µM. Also, the maximum tolerated dose (MTD) in the test on Mus musculus [3] was more than 40 mg/kg.

Turning to `CC(=O)OC[C@]12C[C@H]3OC4(O)[C@@H](O[C@H](C)C[C@@]45N=C(N)CS5)O[C@@H]3C[C@@H]1CC[C@@H]1[C@@H]2CC[C@]2(C)[C@@H](C3=CC(=O)OC3)CC[C@]12CO` (stereo not given in full), the 50% inhibitory concentration (IC50) in test [1] is 12.1 µM; in test [2] it was more than 1.28 µM; in the test on U373 MG, more than 4.15 µM; in the test with HCT-15 it was 4.13 µM; in the test on A549, 3.71 µM; in the test on LoVo, 3.54 µM. Also, the maximal tolerated dose (MTD) with Mus musculus [3] was more than 40 mg/kg.

As to `C[C@@H]1C[C@@]2(N=C(N)CS2)C2(O[Si](C)(C)C)O[C@@H]3C[C@@]4(CO[Si](C)(C)C)[C@@H](CC[C@@H]5[C@@H]4CC[C@]4(C)[C@@H](C6=CC(=O)OC6)CC[C@]54CO[Si](C)(C)C)C[C@H]3O[C@@H]2O1` (stereo not given in full), the IC50 in test [1] was more than 50 µM; in test [2], more than 10 µM; in the test on U373 MG, more than 10 µM; with HCT-15, more than 10 µM; in the test on A549 it was more than 10 µM; with LoVo, more than 10 µM. The compound also returned an MTD with Mus musculus [3] of more than 160 mg/kg.

As for `C[C@@H]1C[C@@]2(N=C(N)CS2)C2(O[Si](C)(C)C)O[C@@H]3C[C@@]4(CO[Si](C)(C)C)[C@@H](CC[C@@H]5[C@@H]4CC[C@]4(C)[C@@H](C6=CC(=O)OC6)CC[C@]54CO)C[C@H]3O[C@@H]2O1` (stereo not given in full), the concentration for half-maximal inhibition (IC50) in test [1] is 4.08 µM; in test [2], 1.11 µM; in the test with U373 MG it was 4.62 µM; in the test on HCT-15 it was 3.66 µM; with A549, 2.58 µM; in the test with LoVo, 3.85 µM. Also, the maximal tolerated dose (MTD) in the test with Mus musculus [3] was more than 160 mg/kg.

For the compound `C[C@@H]1C[C@@]2(N=C(N)CS2)[C@]2(O)O[C@@H]3C[C@@]4(C=O)[C@@H](CC[C@@H]5[C@@H]4CC[C@]4(C)[C@@H](C6=CC(=O)OC6)CC[C@]54O)C[C@H]3O[C@@H]2O1`, the 50% inhibitory concentration (IC50) worked out at 0.068 µM in test [1]; 0.004 µM in test [2]; 0.04 µM with U373 MG; 0.028 µM in the test on HCT-15; 0.025 µM with A549; 0.01 µM with LoVo. This compound also came in with an MTD with Mus musculus [3] of 5 mg/kg.

Regarding `CC(=O)OC[C@]12C[C@H]3OC4(O[Si](C)(C)C)[C@@H](O[C@H](C)C[C@@]45N=C(N)CS5)O[C@@H]3C[C@@H]1CC[C@@H]1[C@@H]2CC[C@]2(C)[C@@H](C3=CC(=O)OC3)CC[C@]12CO[Si](C)(C)C` (stereo not given in full), the IC50 in test [1] was more than 50 µM; in test [2] it was 7.92 µM; with U373 MG it was more than 10 µM; with HCT-15, more than 10 µM; in the test with A549, more than 10 µM; in the test with LoVo, 9.57 µM. The compound also had an MTD with Mus musculus [3] of more than 160 mg/kg.

Take `CC(=O)CCC(=O)OC[C@]12C[C@H]3OC4(O)[C@@H](O[C@H](C)C[C@@]45NC(=O)CS5)O[C@@H]3C[C@@H]1CC[C@@H]1[C@@H]2CC[C@]2(C)[C@@H](C3=CC(=O)OC3)CC[C@]12CO` (stereo not given in full): the concentration for half-maximal inhibition (IC50) in test [2] was found to be 0.758 µM; with U373 MG it was 3.23 µM; with HCT-15, 3.24 µM; with A549, 0.463 µM; with LoVo, 3 µM. For the same compound, the maximal tolerated dose (MTD) in the test with Mus musculus [4] amounted to 20 mg/kg.
